Results gathered from unrelated publications.
Protocols differ between the studies behind these lines.
RPS6KA5: Ribosomal protein S6 kinase alpha-5 (RPS6KA5, Homo sapiens, UniProt O75582)
RPS6KA5 C-terminal kinase domain: Ribosomal protein S6 kinase alpha-5, C-terminal kinase domain (RPS6KA5, Homo sapiens, UniProt O75582)
RPS6KA5 N-terminal kinase domain: Ribosomal protein S6 kinase alpha-5, N-terminal kinase domain (RPS6KA5, Homo sapiens, UniProt O75582)

For `CCN(CC)CCNC(=O)c1c(C)[nH]c(/C=C2\C(=O)Nc3ccc(F)cc32)c1C`, the remaining signal was 60.1% (RPS6KA5; cell-free assay; 0.5 µM).
For `COc1cc(Nc2cnc(C#N)c(O[C@H](C)CN(C)C)n2)ncc1-c1cnn(C)c1`, the remaining activity was 41% (RPS6KA5; enzyme activity, inhibitor, radiometric; 10 µM).
`Cn1c(=O)n(-c2ccc(C(C)(C)C#N)cc2)c2c3cc(-c4cnc5ccccc5c4)ccc3ncc21` gave a remaining activity of 102% (RPS6KA5; enzyme activity, inhibitor; 10 µM).
For `N#CCCc1ccc2c(c1)-c1[nH]c3ccc([N+](=O)[O-])cc3c1CC(=O)N2`, the remaining signal was 94.2% (RPS6KA5; cell-free assay; 0.5 µM).
`CC(=O)N1CCC(c2ccc(C(=O)NC3=NCCN3)cc2C(F)(F)F)CC1` has a remaining binding of 70% (RPS6KA5 C-terminal kinase domain; cell-free assay, competition with immobilised ligand; 1 µM).
For `CC(C)(C)c1nc2c(s1)c1nc(N)ncc1c1ccc(NS(=O)(=O)c3c(F)cccc3F)c(F)c12`, the remaining activity was 95% (RPS6KA5; enzyme activity, inhibitor, radiometric; 1 µM).
The remaining activity of `COc1cc(Cl)c(C(=O)N[C@@H](CN[C@H]2CC[C@@H](N)CC2)Cc2ccc(C#N)cc2)cc1-c1ccc(CN[C@H](C)c2ccc(C)cc2)o1` is reported as 85% (RPS6KA5; enzyme activity, inhibitor; 1 µM).
`Nc1nc(NC2CCCCC2)sc1C(=O)c1ccccc1` gave a remaining activity of 122% (RPS6KA5; enzyme activity, inhibitor; 10 µM).
The inhibition of `Cc1ccc(Nc2nccc(N(C)c3ccc4c(C)n(C)nc4c3)n2)cc1S(N)(=O)=O` is reported as 6% (RPS6KA5; enzyme activity, inhibitor; 0.3 µM).
For `COc1cc2c(N3CCN(C(=O)Nc4ccc(OC(C)C)cc4)CC3)ncnc2cc1OCCCN1CCCCC1`, the remaining signal was 109% (RPS6KA5; cell-free assay; 0.5 µM).
With `NS(=O)(=O)c1cc(NC(=O)Cc2ccccc2)ccc1Oc1cccc(Cl)c1` the remaining binding was 71% (RPS6KA5 N-terminal kinase domain; cell-free assay, competition with immobilised ligand; 1 µM).
The remaining binding of `N[C@H]1CCN(c2nccc(-c3cnn4ncccc34)n2)C1` is reported as 100% (RPS6KA5 C-terminal kinase domain; binding, competition with immobilised ligand; 1 µM).
`Nc1ncnc2occ(-c3ccc(NC(=O)Nc4cc(C(F)(F)F)ccc4F)cc3)c12` has a remaining signal of 23% (RPS6KA5 C-terminal kinase domain; cell-free assay, inhibitor; 20 µM).
The inhibition of `CNCc1ccc(-c2cc(-c3nc(-c4ccc(S(=O)(=O)C(C)C)cc4)cnc3N)on2)cc1` is reported as 0% (RPS6KA5; enzyme activity, inhibitor; 0.4 µM).
`Cc1ccc(C(=O)NCc2ccsc2)cc1C#Cc1cn(C(C)C)c2ncnc(N)c12` gave an activity vs control of 104% (RPS6KA5; enzyme activity, inhibitor; 1 µM).
`CC1=C(C#N)C(c2ccc3c(c2)c(NC(=O)c2ccccc2C)nn3C)C(C#N)=C(C)N1` has a remaining binding of 91% (RPS6KA5 N-terminal kinase domain; cell-free assay, competition with immobilised ligand; 1 µM).
For `COc1cc(/C=C/C(=O)CC(=O)/C=C/c2ccc(O)c(OC)c2)ccc1O`, the activity vs control was 92% (RPS6KA5; enzyme activity, inhibitor; 1 µM).
With `CNC(=O)c1cc(Oc2ccc(NC(=O)Nc3ccc(Cl)c(C(F)(F)F)c3)cc2)ccn1` the inhibition was -5% (RPS6KA5; enzyme activity, inhibitor; 0.3 µM).
`C[C@H]1CCN(c2nccc(-c3cnn4ncccc34)n2)C1` gave a remaining binding of 100% (RPS6KA5 C-terminal kinase domain; binding, competition with immobilised ligand; 1 µM).
With `O=C(NS(=O)(=O)c1ccc(NCC2CCOCC2)c([N+](=O)[O-])c1)c1ccc(N2CCN(Cc3ccc(C(F)(F)F)cc3-c3ccc(Cl)cc3)CC2)cc1Oc1cnc2[nH]ccc2c1` the remaining binding was 97% (RPS6KA5 N-terminal kinase domain; cell-free assay, competition with immobilised ligand; 1 µM).
With `CN(c1nccc(-c2cnn3ncccc23)n1)C1CC1` the remaining binding was 100% (RPS6KA5 N-terminal kinase domain; binding, competition with immobilised ligand; 1 µM).
`Cc1cnc(NC2CCOCC2)nc1-n1cnc(C(=O)NC(CN)c2cc(F)cc(Cl)c2)c1` (stereo not drawn) has a remaining activity of 74% (RPS6KA5; enzyme activity, inhibitor, radiometric; 1 µM).
`COc1cc2ncnc(Nc3ccc(Oc4ccccc4)cc3C)c2cc1OC` gave an inhibition of 2% (RPS6KA5; enzyme activity, inhibitor; 1 µM).
With `CC(C)(C)C(=O)c1sc(NC2CCCCC2)nc1N` the remaining activity was 102% (RPS6KA5; enzyme activity, inhibitor; 10 µM).
`Cc1ccc(NC(=O)c2ccc(C)c(C(F)(F)F)c2)cc1C#Cc1nn(C2CCC(O)CC2)c2ncnc(N)c12` (stereo not drawn) has a remaining signal of 95% (RPS6KA5; cell-free assay; 10 µM).
The inhibition of `C=CC(=O)Nc1cc(Nc2nccc(Nc3cc(Cl)c(F)cc3C(C)(C)O)n2)c(OC)cc1N1CC[C@@H](N(C)C)C1` is reported as 26% (RPS6KA5; enzyme activity, inhibitor; 1 µM).
`c1cnn2ncc(-c3ccnc(N4CCC45COC5)n3)c2c1` gave a remaining binding of 100% (RPS6KA5 C-terminal kinase domain; binding, competition with immobilised ligand; 1 µM).
With `Cc1ccc(C(=O)Nc2ccc(CN3CCN(C)CC3)c(C(F)(F)F)c2)cc1C#Cc1cnc2cccnn12` the remaining activity was 92% (RPS6KA5; enzyme activity, inhibitor; 23.5 nM).
The remaining binding of `CCC(=N\O)/C(C)=C/c1ccc(F)cc1` is reported as 100% (RPS6KA5 N-terminal kinase domain; cell-free assay, competition with immobilised ligand; 1 µM).
The remaining binding of `CC1CCCN1c1nccc(-c2cnn3ncccc23)n1` (stereo not drawn) is reported as 100% (RPS6KA5 C-terminal kinase domain; binding, competition with immobilised ligand; 1 µM).
`COc1cc(-c2cn(C3CCc4c(F)cccc4N(CC(F)(F)F)C3=O)nn2)ccc1-n1cnc(C)c1` (stereo not drawn) has a remaining binding of 100% (RPS6KA5 N-terminal kinase domain; cell-free assay, competition with immobilised ligand; 1 µM).
With `CN1CC(Oc2cnc(C#N)cc2-c2ccn3nc(NC(=O)C4CC4)cc3c2)C1` the inhibition was -7% (RPS6KA5; enzyme activity, inhibitor; 1 µM).
For `CCS(=O)(=O)c1cc2cc(C[C@](O)(CC(C)(C)c3ccc(F)cc3C(N)=O)C(F)(F)F)[nH]c2cn1`, the remaining binding was 100% (RPS6KA5 C-terminal kinase domain; cell-free assay, competition with immobilised ligand; 1 µM).
`O=C1Nc2ccc(Cl)cc2C1=Cc1cc(Cl)c(O)c(Cl)c1` has a remaining signal of 86.1% (RPS6KA5; cell-free assay; 0.5 µM).
`COc1ccc2cc(OCC3(C(=O)O)CN(C(=O)c4ccc(F)cc4)C3)ccc2c1` gave a remaining binding of 100% (RPS6KA5 N-terminal kinase domain; cell-free assay, competition with immobilised ligand; 1 µM).
The remaining activity of `O=C(Nc1cnn(-c2csc(C(=O)NC3COC3)c2)c1)Nc1ccccc1Cl` is reported as 89.5% (RPS6KA5; enzyme activity, inhibitor; 5 µM).
